Assay results taken from ChEMBL document CHEMBL4732170, “Discovery of Small-Molecule Antagonists of the PWWP Domain of NSD2” (J Med Chem, 2021).
Activity calls are given as the source filed them. The calls are words filed in the database; no cut-off is given here.

Key:
[1] = molecular target: T1, Histone-lysine N-methyltransferase NSD2 (Homo sapiens) (UniProt O96028); assay: Binding affinity to NSD2 PWWP1 domain (unknown origin) assessed as change in aggregation temperature at 500 uM by heating at 25 to 85 degC by differential static light scattering method; conditions: for deltaT: filed as antagonist
T1 sequence (whole entry): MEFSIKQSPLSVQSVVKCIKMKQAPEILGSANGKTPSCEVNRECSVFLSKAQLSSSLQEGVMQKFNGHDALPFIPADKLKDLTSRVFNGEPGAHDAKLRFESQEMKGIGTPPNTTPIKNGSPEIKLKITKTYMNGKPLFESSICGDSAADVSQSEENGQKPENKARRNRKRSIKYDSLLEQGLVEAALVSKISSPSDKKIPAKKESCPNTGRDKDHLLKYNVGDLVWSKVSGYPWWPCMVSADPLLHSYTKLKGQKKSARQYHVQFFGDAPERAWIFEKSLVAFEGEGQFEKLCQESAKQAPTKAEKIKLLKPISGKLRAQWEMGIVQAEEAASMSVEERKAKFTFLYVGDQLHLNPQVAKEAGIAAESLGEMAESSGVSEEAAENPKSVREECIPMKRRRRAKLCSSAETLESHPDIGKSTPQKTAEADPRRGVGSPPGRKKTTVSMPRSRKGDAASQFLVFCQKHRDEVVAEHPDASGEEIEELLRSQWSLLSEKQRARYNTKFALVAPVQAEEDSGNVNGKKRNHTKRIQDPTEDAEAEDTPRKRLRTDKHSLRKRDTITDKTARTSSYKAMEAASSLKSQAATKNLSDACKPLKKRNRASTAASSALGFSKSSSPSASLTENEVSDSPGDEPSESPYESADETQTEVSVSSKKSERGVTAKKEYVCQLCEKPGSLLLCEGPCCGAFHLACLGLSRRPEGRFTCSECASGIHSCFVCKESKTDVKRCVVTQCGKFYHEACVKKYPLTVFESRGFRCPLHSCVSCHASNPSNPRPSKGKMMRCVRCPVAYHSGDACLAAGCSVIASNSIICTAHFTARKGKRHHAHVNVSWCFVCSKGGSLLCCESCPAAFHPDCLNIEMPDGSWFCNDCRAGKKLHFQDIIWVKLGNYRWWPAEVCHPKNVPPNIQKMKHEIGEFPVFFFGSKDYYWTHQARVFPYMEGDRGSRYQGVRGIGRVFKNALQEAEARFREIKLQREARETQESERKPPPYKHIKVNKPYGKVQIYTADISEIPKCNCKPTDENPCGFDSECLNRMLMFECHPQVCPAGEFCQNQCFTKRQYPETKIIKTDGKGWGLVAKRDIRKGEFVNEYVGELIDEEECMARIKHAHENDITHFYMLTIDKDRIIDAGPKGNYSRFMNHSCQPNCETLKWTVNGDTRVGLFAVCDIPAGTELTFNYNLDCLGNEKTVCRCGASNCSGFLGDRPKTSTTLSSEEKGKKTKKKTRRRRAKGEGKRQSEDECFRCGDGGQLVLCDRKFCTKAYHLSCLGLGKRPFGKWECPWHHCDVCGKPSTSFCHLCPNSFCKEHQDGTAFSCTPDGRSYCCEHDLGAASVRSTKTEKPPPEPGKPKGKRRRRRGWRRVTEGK

[2] = molecular target: T1, Histone-lysine N-methyltransferase NSD2 (Homo sapiens); assay: (§1) Binding affinity to NSD2 PWWP1 domain (unknown origin) assessed as dissociation constant by surface plasmon resonance analysis
Procedure, shortened: (§2)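 SPR in single-cycle kinetics, HBS-EP buffer (20 mM HEPES pH 7.4, 150 mM NaCl, 3 mM EDTA, 0.05% Tween-20) with 5% DMSO. Ten concentrations from 200 μM top, twofold dilutions. Contact time 60 s, dissociation 120 s, flow 75 μL/min; Kd derived.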

[3] = molecular target: T2, Histone-lysine N-methyltransferase NSD2 (Homo sapiens, UniProt O96028); assay: as §1; procedure, shortened: as §2
T2 sequence (O96028 whole entry): T1 sequence (whole entry)

| Compound | Activity [1] | Activity [2] | Kd [3] [µM] | deltaT [1] [°C] |
| --- | --- | --- | --- | --- |
| N#Cc1ccc(C(=O)NCc2ccc(F)cc2)cc1 | inactive | inactive | – | – |
| N#Cc1ccc(C(=O)N2CCCC2c2ccc(Cl)cc2)cc1 (configuration not stated) | – | – | 175 | – |
| N#Cc1ccc(C(=O)N(CC2CCOC2)C2CC2)cc1 (configuration not stated) | – | – | 5.7 | 5.4 |
| Cc1ccc(C(=O)N2CCCC2c2ccc(Cl)cc2)cc1 (configuration not stated) | inactive | inactive | – | – |
| CC(C)N(Cc1ccc(F)cc1)C(=O)c1ccc(C#N)cc1 | inactive | inactive | – | – |
| N#Cc1ccc(C(=O)N(Cc2ccc(F)cc2)C2CC2)cc1 | – | – | 7 | – |
| N#Cc1ccc(C(=O)N2CCCC2c2ccccc2)cc1 (configuration not stated) | – | – | 110 | 2.4 |
| N#Cc1ccc(C(=O)N(Cc2ccc(F)cc2)C2CCC2)cc1 | – | – | 114 | 1.1 |
| N#Cc1ccc(C(=O)N2CCCC2c2ccsc2)cc1 (configuration not stated) | – | – | 178 | 2.2 |
| COc1ccc(C2CCCN2C(=O)c2ccc(C#N)cc2)cc1 (configuration not stated) | – | – | 208 | 2.4 |
| COC(=O)c1ccc(C(=O)N2CCCC2c2ccc(F)cc2)cc1 (configuration not stated) | – | – | 173 | 1.4 |
| CN(Cc1ccc(F)cc1)C(=O)c1ccc(C#N)cc1 | – | – | 74 | 2 |
| O=C(c1ccccc1)N1CCCC1c1ccccc1 (configuration not stated) | inactive | inactive | – | – |
| N#Cc1ccc(C(=O)N2CCCC2c2ccncc2)cc1 (configuration not stated) | – | – | 160 | 2.8 |
| N#Cc1ccc(C(=O)N(Cc2ccc(F)cc2)C2CCCCC2)cc1 | inactive | inactive | – | – |
| N#Cc1ccc(C(=O)N2CCCC2c2ccc3c(c2)OCCO3)cc1 (configuration not stated) | – | – | 138 | 2.7 |
| O=C(c1ccc(N2CNC=N2)cc1)N1CCCC1c1ccc(F)cc1 (configuration not stated) | – | – | 297 | 1.2 |
